Results from different studies.
pIC50: −log10 of the molar value.
ACKR3: Atypical chemokine receptor 3 (ACKR3, Homo sapiens, UniProt P25106)
CYP2C19: Cytochrome P450 2C19 (CYP2C19, Homo sapiens, UniProt P33261)
LATS1: Serine/threonine-protein kinase LATS1 (LATS1, Homo sapiens, UniProt O95835)
SLC18A2: Synaptic vesicular amine transporter (SLC18A2, Homo sapiens, UniProt Q05940)
gag-pol reverse transcriptase: Gag-Pol polyprotein, reverse transcriptase (gag-pol, Human immunodeficiency virus 1, UniProt P03366)
CA2: Carbonic anhydrase 2 (CA2, Homo sapiens, UniProt P00918)
CA1: Carbonic anhydrase 1 (CA1, Homo sapiens, UniProt P00915)
UGT1A4: UDP-glucuronosyltransferase 1A4 (UGT1A4, Homo sapiens, UniProt P22310)
ERBB2: Receptor tyrosine-protein kinase erbB-2 (ERBB2, Homo sapiens, UniProt P04626)
HTR3A: 5-hydroxytryptamine receptor 3A (HTR3A, Homo sapiens, UniProt P46098)

Structure (SMILES) | target | test | test system | setting | pIC50
CC(C)(C)NC(=O)C1CCN(Cc2cccc(/N=N/c3cccc(F)c3)c2)CC1 | ACKR3 | ligand displacement, BRET | – | – | 5.70
Cc1ccc(OCC(=O)N[C@@H](Cc2c[nH]c3ccccc23)C(=O)OC(C)C)cc1 | CYP2C19 | enzyme activity, inhibitor | human, liver microsomes | 30 min | 4.50
C[C@@H]1CNC[C@H](C)[C@@]1(O)c1ccc(-c2ccnc3[nH]cc(F)c23)cc1 | LATS1 | enzyme activity, inhibitor, radiometric | – | – | 7.96
O=C1CC2(CCCC2)CC(=O)N1CCCCN1CCN(c2ncccn2)CC1 | SLC18A2 | transporter uptake, inhibitor | – | – | 5.66
CCOC(=O)c1c(N(CC)CC)c2c([nH]c1=O)CCC2 | gag-pol reverse transcriptase | enzyme activity, inhibitor | – | – | < 4.00
O=C(O[C@H]1CN2CCC1CC2)N1CCc2ccccc2[C@@H]1c1ccccc1 | SLC18A2 | transporter uptake, inhibitor | – | – | 5.24
CCCCCNc1c2c([nH]c(=O)c1C(=O)OCC)CCC2 | gag-pol reverse transcriptase | enzyme activity, inhibitor | – | – | < 4.00
OC1(c2ccc(-c3ccnc4[nH]cc(F)c34)cc2)CCCNCC1 (stereo not drawn) | LATS1 | target engagement in cells, BRET | – | – | 5.15
COc1ccnc(C[S+]([O-])c2nc3ccc(OC(F)F)cc3[nH]2)c1OC (stereo not drawn) | CA2 | enzyme activity, inhibitor, absorbance | – | pH 7.4 | 4.86
CCc1nn(CCCN2CCN(c3cccc(Cl)c3)CC2)c(=O)n1CCOc1ccccc1 | SLC18A2 | transporter uptake, inhibitor | – | – | 6.18
CCCCCCNc1c2c([nH]c(=O)c1C(=O)OCC)CCC2 | gag-pol reverse transcriptase | enzyme activity, inhibitor | – | – | < 4.00
C[C@H]1c2cccc(O)c2C(=O)C2=C(O)[C@]3(O)C(=O)C(C(N)=O)=C(O)[C@@H](N(C)C)[C@@H]3[C@@H](O)[C@@H]21 | CA1 | enzyme activity, inhibitor, absorbance | – | pH 7.4 | 4.90
C=C(C)[C@@H]1CC[C@]2(C(=O)O)CC[C@]3(C)[C@H](CC[C@@H]4[C@@]5(C)CC[C@H](O)C(C)(C)[C@@H]5CC[C@]43C)[C@@H]12 | UGT1A4 | enzyme activity, inhibitor | human, liver microsomes | – | 5.38
CC(C)=CCC/C(C)=C/CC/C(C)=C/Cc1c(O)cc(C)c(C(=O)O)c1O | Sodium channel protein type 2 subunit alpha (SCN2A, Homo sapiens, UniProt Q99250) | ion current, inhibitor, patch clamp | – | – | 5.79
CCOC(=O)c1c(NCCCN)c2c([nH]c1=O)CCC2 | gag-pol reverse transcriptase | enzyme activity, inhibitor | – | – | < 4.00
C=CCc1ccccc1OCC(O)CNC(C)C (stereo not drawn) | SLC18A2 | transporter uptake, inhibitor | – | – | 5.11
CC(C)[C@H](N)C(=O)OCCOCn1cnc2c(=O)[nH]c(N)nc21 | CA1 | enzyme activity, inhibitor, absorbance | – | pH 7.4 | 4.89
C[C@@H]1CC[C@@]2(OC1)O[C@H]1C[C@H]3[C@@H]4CC[C@H]5C[C@@H](O)CC[C@]5(C)[C@H]4CC(=O)[C@]3(C)[C@H]1[C@@H]2C | UGT1A4 | enzyme activity, inhibitor | human, liver microsomes | – | 5.65
CCOC(=O)c1c(NCCC2CC2)c2c([nH]c1=O)CCC2 | gag-pol reverse transcriptase | enzyme activity, inhibitor | – | – | < 4.00
CC(C)(C)NC(=O)C1CCN(Cc2cccc(NC(=O)c3ccc(F)cc3)c2)CC1 | ACKR3 | ligand displacement, BRET | – | – | 7.20
CC1CNCCC1(O)c1ccc(-c2ccnc3[nH]cc(F)c23)cc1 (stereo not drawn) | LATS1 | target engagement in cells, BRET | – | – | 5.66
OCc1ccc(-c2nn(Cc3ccccc3)c3ccccc23)o1 | CYP2C19 | enzyme activity, inhibitor | human, liver microsomes | – | 5.48
Cc1cc2c(cc1C)N[C@H](c1ccccc1)[C@@H](O)C(=O)N2 | ERBB2 | enzyme activity, inhibitor, ELISA | – | – | 7.64

Structure (SMILES) | target | test | test system | setting | pIC50
CC(C)Nc1cccnc1N1CCN(C(=O)c2cc3cc(NS(C)(=O)=O)ccc3[nH]2)CC1 | SLC18A2 | transporter uptake, inhibitor | – | – | 5.39
OC1(c2ccc(-c3ccnc4[nH]cc(F)c34)cc2)CCNC1 (stereo not drawn) | LATS1 | enzyme activity, inhibitor, radiometric | – | – | 7.96
CC[C@H]1OC(=O)[C@H](C)[C@@H](O[C@H]2C[C@@](C)(OC)[C@@H](O)[C@H](C)O2)[C@H](C)[C@@H](O[C@@H]2O[C@H](C)C[C@H](N(C)C)[C@H]2O)[C@](C)(O)C[C@@H](C)CN(C)[C@H](C)[C@@H](O)[C@]1(C)O | CA1 | enzyme activity, inhibitor, absorbance | – | pH 7.4 | 4.82
C=CCn1c(=O)c2cnc(Nc3ccc(N4CCN(C)CC4)cc3)nc2n1-c1ccc2c(n1)[C@@](O)(CC)CC2 | CYP2C19 | enzyme activity, inhibitor | – | – | 5.00
CN(C/C=C/C#CC(C)(C)C)Cc1cccc2ccccc12 | CA1 | enzyme activity, inhibitor, absorbance | – | pH 7.4 | 4.52
Cc1cc(-c2ccnc3[nH]cc(F)c23)cc(F)c1[C@@]1(O)[C@H](C)CN(C(=O)CN)C[C@@H]1C | LATS1 | enzyme activity, inhibitor, radiometric | – | – | 8.74
CN1CCC(CNc2ccc3ncc(-c4cccc(OC(F)(F)F)c4)n3n2)CC1 | HTR3A | ion current | – | – | 5.46
COc1cc2nc(N3CCN(C(=O)c4ccco4)[C@H]4CCCC[C@H]43)nc(N)c2cc1OC (racemic) | SLC18A2 | transporter uptake, inhibitor | – | – | 6.84
CCOC(=O)c1c(NCCC(C)C)c2c([nH]c1=O)CCC2 | gag-pol reverse transcriptase | enzyme activity, inhibitor | – | – | 4.05
NC(=O)c1nnn(Cc2cc(Cl)c(C(=O)c3ccc(Cl)cc3)c(Cl)c2)c1N | HTR3A | ion current | – | – | 5.36
Fc1c[nH]c2nccc(-c3ccc(C4CCNCC4)cc3)c12 | LATS1 | enzyme activity, inhibitor, radiometric | – | – | 8.06
CCOC(=O)c1c(NCCCCN)c2c([nH]c1=O)CCC2 | gag-pol reverse transcriptase | enzyme activity, inhibitor | – | – | < 4.00
COc1cc2c(N)nc(N3CCN(C(=O)OCC(C)(C)O)CC3)nc2c(OC)c1OC | SLC18A2 | transporter uptake, inhibitor | – | – | 7.66
Nc1ccc(S(=O)(=O)c2ccc(N)cc2)cc1 | CA2 | enzyme activity, inhibitor, absorbance | – | pH 7.4 | 4.82
Cc1cc(-c2ccnc3[nH]cc(F)c23)cc(F)c1[C@@]1(O)[C@H](C)CN(C2COC2)C[C@@H]1C | LATS1 | enzyme activity, inhibitor, radiometric | – | – | 8.23
CC(C)(C(=O)O)c1ccc(C(O)CCCN2CCC(C(O)(c3ccccc3)c3ccccc3)CC2)cc1 (stereo not drawn) | CA2 | enzyme activity, inhibitor, absorbance | – | pH 7.4 | 4.55
C=CCCCNc1c2c([nH]c(=O)c1C(=O)OCC)CCC2 | gag-pol reverse transcriptase | enzyme activity, inhibitor | – | – | < 4.00
O=C(CCCN1CC=C(n2c(=O)[nH]c3ccccc32)CC1)c1ccc(F)cc1 | SLC18A2 | transporter uptake, inhibitor, radiometric | – | cell membranes | 6.81
CC1=C(/C=C/C(C)=C/C=C/C(C)=C\C(=O)O)C(C)(C)CCC1 | CA1 | enzyme activity, inhibitor, absorbance | – | pH 7.4 | 5.07
CC(C)(C)NC(=O)C1CCN(Cc2cccc(/N=N/c3ccc(C(F)(F)F)cc3)c2)CC1 | ACKR3 | ligand displacement, BRET | – | – | < 5.00
OC1(c2ccc(-c3ccnc4[nH]cc(F)c34)cc2)CCNCC1 | LATS1 | target engagement in cells, BRET | – | – | 4.77
COc1c(Cl)cccc1Nc1c(-c2ccncc2OC[C@@H]2COCCO2)[nH]c2c1C(=O)NCC2 | ERBB2 | enzyme activity, inhibitor, TR-FRET | – | – | > 9.30
